# Experimental data as given in paper PMC6510378 (Clinical and Translational Science, 2019).
# Experiment: MAD study part 1
# Type: in vivo, human
# Method in brief: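 Healthy young Japanese, young non-Japanese and elderly non-Japanese adults got a single oral dose (10, 20 or 50 mg) or placebo on day 1. After a 4-day washout, dosing was once daily on days 5–18. PK-day doses were taken with 240 mL water after a 10-hour fast, with no food for 4 h. Plasma drug was measured by validated HPLC-MS/MS. Values below the limit of quantification were set to zero.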
# [1] = MAD part 1, day 1 single dose 10 mg, young Japanese, n=8
# [2] = MAD part 1, day 1 single dose 20 mg, elderly non-Japanese, n=9
# [3] = MAD part 1, day 1 single dose 20 mg, young Japanese, n=8
# [4] = MAD part 1, day 1 single dose 20 mg, young non-Japanese, n=8
# [5] = MAD part 1, day 1 single dose 50 mg, young Japanese, n=8
# [6] = MAD part 1, day 1 single dose 50 mg, young non-Japanese, n=8
# [7] = MAD part 1, day 18 multiple dose q.d. 14 days 10 mg, young Japanese, n=8
# [8] = MAD part 1, day 18 multiple dose q.d. 14 days 20 mg, elderly non-Japanese, n=9
# [9] = MAD part 1, day 18 multiple dose q.d. 14 days 20 mg, young Japanese, n=8
# [10] = MAD part 1, day 18 multiple dose q.d. 14 days 20 mg, young non-Japanese, n=8
# [11] = MAD part 1, day 18 multiple dose q.d. 14 days 50 mg, young Japanese, n=8
# [12] = MAD part 1, day 18 multiple dose q.d. 14 days 50 mg, young non-Japanese, n=7
compound,measurement,setting,value
Cn1c(-c2ccc(C(N)=O)cc2F)nnc1C(C)(C)Oc1c(F)cc(Cl)cc1F [ASP3662],"CL/F, Mean (SD)",[1],9.254 (4.086) L/hour
same,"CL/F, Median",[1],7.651 L/h
same,"CL/F, Min–max",[1],5.05 to 15.3 L/h
same,"CL/F, Mean (SD)",[2],6.99 (2.152) L/hour
same,"CL/F, Median",[2],6.567 L/h
same,"CL/F, Min–max",[2],3.8 to 10.4 L/h
same,"CL/F, Mean (SD)",[3],9.993 (2.926) L/hour
same,"CL/F, Median",[3],9.182 L/h
same,"CL/F, Min–max",[3],6.03 to 15.0 L/h
same,"CL/F, Mean (SD)",[4],7.412 (2.61) L/hour
same,"CL/F, Median",[4],7.279 L/h
same,"CL/F, Min–max",[4],4.33 to 11.7 L/h
same,"CL/F, Mean (SD)",[5],6.758 (1.787) L/hour
same,"CL/F, Median",[5],6.240 L/h
same,"CL/F, Min–max",[5],4.30 to 9.40 L/h
same,"CL/F, Mean (SD)",[6],7.005 (2.789) L/hour
same,"CL/F, Median",[6],7.259 L/h
same,"CL/F, Min–max",[6],2.53 to 10.1 L/h
same,"CL/F, Mean (SD)",[7],6.07 (2.591) L/hour
same,"CL/F, Median",[7],5.708 L/h
same,"CL/F, Min–max",[7],3.02 to 9.87 L/h
same,"Ctrough, Mean (SD)",[7],37.65 (30.42) ng/mL
same,"Ctrough, Median",[7],24.76 ng/mL
same,"Ctrough, Min–max",[7],13.5 to 84.0 ng/mL
same,"CL/F, Mean (SD)",[8],5.675 (1.649) L/hour
same,"CL/F, Median",[8],5.675 L/h
same,"CL/F, Min–max",[8],2.81 to 8.51 L/h
same,"Ctrough, Mean (SD)",[8],63.58 (49.38) ng/mL
same,"Ctrough, Median",[8],52.25 ng/mL
same,"Ctrough, Min–max",[8],26.1 to 184 ng/mL
same,"CL/F, Mean (SD)",[9],8.322 (2.562) L/hour
same,"CL/F, Median",[9],8.117 L/h
same,"CL/F, Min–max",[9],4.47 to 13.5 L/h
same,"Ctrough, Mean (SD)",[9],34.01 (24.86) ng/mL
same,"Ctrough, Median",[9],26.35 ng/mL
same,"Ctrough, Min–max",[9],13.7 to 92.1 ng/mL
same,"CL/F, Mean (SD)",[10],6.487 (2.372) L/hour
same,"CL/F, Median",[10],6.473 L/h
same,"CL/F, Min–max",[10],3.64 to 10.3 L/h
same,"Ctrough, Mean (SD)",[10],58.68 (40.91) ng/mL
same,"Ctrough, Median",[10],42.71 ng/mL
same,"Ctrough, Min–max",[10],19.9 to 132 ng/mL
same,"CL/F, Mean (SD)",[11],10.46 (12.75) L/hour
same,"CL/F, Median",[11],6.58 L/h
same,"CL/F, Min–max",[11],3.80 to 41.8 L/h
same,"Ctrough, Mean (SD)",[11],115.3 (59.73) ng/mL
same,"Ctrough, Median",[11],103.3 ng/mL
same,"Ctrough, Min–max",[11],21.0 to 223 ng/mL
same,"CL/F, Mean (SD)",[12],5.507 (2.275) L/hour
same,"CL/F, Median",[12],5.607 L/h
same,"CL/F, Min–max",[12],1.86 to 8.76 L/h
same,"Ctrough, Mean (SD)",[12],261.3 (267.1) ng/mL
same,"Ctrough, Median",[12],175.2 ng/mL
same,"Ctrough, Min–max",[12],60.4 to 841 ng/mL
